Values after ≈ are worked out from the molar mass of the structure shown.
Legend:
Format in all cases: functional
Geotrichum candidum = test: Antifungal activity against Geotrichum candidum
Curvularia australiensis [1] = test: Antifungal activity against Bipolaris australiensis by EUCAST method
In short: (§1)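 Dematiaceous fungi were tested by the EUCAST spore-forming mold reference procedure: flat-bottom microdilution plates, RPMI 1640 plus 2% glucose, inoculum 2 × 105 to 5 × 10^5 CFU/ml. Endpoints were read visually at 24 and 48 h. Polyenes and azoles: 100% growth reduction vs drug-free control. CPF: minimum effective concentration. Run in duplicate and repeated twice.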

[2] = Antifungal activity against Rhizopus microsporus var. oligosporus by EUCAST method
In short: (§2)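 Broth microdilution following the EUCAST reference procedure for spore-forming moulds, in flat-bottom plates with RPMI 1640 plus 2% glucose. Inoculum was 2 × 10^5 to 5 × 10^5 CFU/ml. MICs were read visually at 24 and 48 h as 100% growth reduction versus a drug-free control for polyenes and azoles. MEC was used for caspofungin. Tests were run in duplicate and repeated twice.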

Candida parapsilosis = test: Antifungal activity against Candida parapsilosis; conditions: Lodderomyces parapsilosis
In short: (§3)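 Broth microdilution in flat-bottom plates in RPMI 1640 with 2% glucose; inoculum 0.5 × 105 to 2.5 × 10^5 CFU/ml. MICs were read spectrophotometrically at 24 h. AMB endpoint: ≥90% growth reduction vs drug-free control well. Azole and CPF endpoint: 50% reduction in optical density. MFC was taken as the lowest concentration giving 99% killing.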

Absidia [3] = test: Antifungal activity against Absidia species
Candida tropicalis [4] = test: Antifungal activity against Candida tropicalis by EUCAST method; in short: as §3
Saccharomyces cerevisiae [5] = test: Antifungal activity against Saccharomyces cerevisiae by EUCAST method
In short: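 EUCAST broth microdilution for yeasts in flat-bottom plates, RPMI 1640 with 2% glucose, inoculum 0.5 × 105 to 2.5 × 10^5 CFU/ml. […] MFC is the lowest concentration giving 99% killing.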

Trichosporon inkin = test: Antifungal activity against Trichosporon inkin
In short: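 Nonfermentative yeasts were tested by the EUCAST microdilution recommendations with one change: plates were sealed and agitated at 350 rpm and 30°C for 48 h.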

Aspergillus niger [6] = test: Antifungal activity against Aspergillus niger
Fusarium oxysporum [7] = test: Antifungal activity against Fusarium oxysporum
[8] = Antifungal activity against Cryptococcus neoformans var. neoformans; conditions: Cryptococcus deneoformans
In short: (§4)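 EUCAST yeast microdilution, modified for nonfermentative yeasts: plates were sealed and agitated at 350 rpm and 30°C for 48 h.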

Curvularia australiensis [9] = test: Antifungal activity against Bipolaris australiensis; in short: as §1
Rhizopus arrhizus [10] = test: Antifungal activity against Rhizopus oryzae by EUCAST method; in short: as §2
Penicillium sp. = test: Antifungal activity against Penicillium species by EUCAST method
Aspergillus fumigatus = test: Antifungal activity against Aspergillus fumigatus
Fusarium oxysporum [11] = test: Antifungal activity against Fusarium oxysporum by EUCAST method
[12] = tested on: Meyerozyma guilliermondii; test: Antifungal activity against Candida guilliermondii by EUCAST method; in short: as §3
Scedosporium apiospermum [13] = test: Antifungal activity against Scedosporium apiospermum; in short: as §2
Mucor hiemalis [14] = test: Antifungal activity against Mucor hiemalis by EUCAST method
Candida albicans = test: Antifungal activity against Candida albicans; in short: as §3
[15] = Antifungal activity against Cryptococcus neoformans var. neoformans by EUCAST method; conditions: Cryptococcus deneoformans; in short: as §4
Aspergillus terreus [16] = test: Antifungal activity against Aspergillus terreus
Lichtheimia corymbifera = test: Antifungal activity against Absidia corymbifera by EUCAST method
Rhizopus = test: Antifungal activity against Rhizopus species; in short: as §2
Aspergillus terreus [17] = test: Antifungal activity against Aspergillus terreus by EUCAST method
Aspergillus flavus [18] = test: Antifungal activity against Aspergillus flavus
Rhizopus arrhizus [19] = test: Antifungal activity against Rhizopus oryzae; in short: as §2
Absidia [20] = test: Antifungal activity against Absidia species by EUCAST method
[21] = Antifungal activity against Rhinocladiella aquaspersa; in short: as §1
Candida tropicalis [22] = test: Antifungal activity against Candida tropicalis; in short: as §3
Aspergillus flavus [23] = test: Antifungal activity against Aspergillus flavus by EUCAST method
Aspergillus niger [24] = test: Antifungal activity against Aspergillus niger by EUCAST method
Curvularia lunata = test: Antifungal activity against Curvularia lunata
Saccharomyces cerevisiae [25] = test: Antifungal activity against Saccharomyces cerevisiae
In short: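 Broth microdilution following EUCAST for fermentative yeasts, in flat-bottom plates with RPMI 1640 plus 2% glucose. Inoculum was 0.5 × 10^5 to 2.5 × 10^5 CFU/ml. End points were read spectrophotometrically at 24 h: ≥90% growth reduction versus a drug-free control for amphotericin B, and 50% OD reduction for azoles and caspofungin. MFC was the lowest concentration giving 99% killing.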

Scedosporium apiospermum [26] = test: Antifungal activity against Scedosporium apiospermum by EUCAST method; in short: as §2
Mucor hiemalis [27] = test: Antifungal activity against Mucor hiemalis

SMILES: CC[C@@H]([C@H](C)O)n1ncn(-c2ccc(N3CCN(c4ccc(OC[C@@H]5CO[C@@](Cn6cncn6)(c6ccc(F)cc6F)C5)cc4)CC3)cc2)c1=O [POSACONAZOLE]
- MFC (Geotrichum candidum): > 8 µg/mL
- MIC (Curvularia australiensis [1]): 0.12 µg/mL (≈ 0.171 µM)
- MIC [2]: 5.33 µg/mL (≈ 7.61 µM)
- MFC (Candida parapsilosis): 0.06 µg/mL (≈ 0.0856 µM)
- MFC (Absidia [3]): 0.5 µg/mL (≈ 0.713 µM)
- MIC (Candida tropicalis [4]): 0.12 µg/mL (≈ 0.171 µM)
- MIC (Saccharomyces cerevisiae [5]): 0.66 µg/mL (≈ 0.942 µM)
- MFC (Trichosporon inkin): 0.5 µg/mL (≈ 0.713 µM)
- MFC (Aspergillus niger [6]): 1 µg/mL (≈ 1.43 µM)
- MFC (Fusarium oxysporum [7]): 0.25 µg/mL (≈ 0.357 µM)
- MFC [8]: 0.125 µg/mL (≈ 0.178 µM)
- MFC (Curvularia australiensis [9]): 0.125 µg/mL (≈ 0.178 µM)
- MIC (Rhizopus arrhizus [10]): 1.89 µg/mL (≈ 2.7 µM)
- MIC (Penicillium sp.): 0.05 µg/mL (≈ 0.0713 µM)
- MFC (Aspergillus fumigatus): 0.5 µg/mL (≈ 0.713 µM)
- MIC (Fusarium oxysporum [11]): 0.12 µg/mL (≈ 0.171 µM)
- MIC [12]: 0.45 µg/mL (≈ 0.642 µM)
- MFC (Scedosporium apiospermum [13]): 1 µg/mL (≈ 1.43 µM)
- MIC (Mucor hiemalis [14]): 1.33 µg/mL (≈ 1.9 µM)
- MFC (Candida albicans): 0.12 µg/mL (≈ 0.171 µM)
- MIC [15]: 0.14 µg/mL (≈ 0.2 µM)
- MFC (Aspergillus terreus [16]): 0.5 µg/mL (≈ 0.713 µM)
- MIC (Lichtheimia corymbifera): 0.29 µg/mL (≈ 0.414 µM)
- MFC (Rhizopus): > 2 µg/mL
- MIC (Aspergillus terreus [17]): 0.19 µg/mL (≈ 0.271 µM)
- MFC (Aspergillus flavus [18]): 0.5 µg/mL (≈ 0.713 µM)
- MFC (Rhizopus arrhizus [19]): 2 µg/mL (≈ 2.85 µM)
- MIC (Absidia [20]): 0.33 µg/mL (≈ 0.471 µM)
- MFC [21]: 0.125 µg/mL (≈ 0.178 µM)
- MFC (Candida tropicalis [22]): > 0.12 µg/mL
- MIC (Aspergillus flavus [23]): 0.21 µg/mL (≈ 0.3 µM)
- MIC (Aspergillus niger [24]): 0.26 µg/mL (≈ 0.371 µM)
- MFC (Curvularia lunata): 0.5 µg/mL (≈ 0.713 µM)
- MFC (Saccharomyces cerevisiae [25]): > 4 µg/mL
- MIC (Scedosporium apiospermum [26]): 1 µg/mL (≈ 1.43 µM)
- MFC (Mucor hiemalis [27]): 2 µg/mL (≈ 2.85 µM)

Reference: ChEMBL document CHEMBL1275524, “Activities of antifungal agents against yeasts and filamentous fungi: assessment according to the methodology of the European Committee on Antimicrobial Susceptibility Testing” (2008)
